Experimental data: ChEMBL document CHEMBL5252513, “Identification of a Benzoisoxazoloazepine Inhibitor (CPI-0610) of the Bromodomain and Extra-Terminal (BET) Family as a Candidate for Human Clinical Trials” (J Med Chem, 2016)
Calls of active or inactive are those of the source. No cut-off for these calls is given here.

Tests used:
[1] = biological target: T1, Bromodomain-containing protein 9 (Homo sapiens, UniProt Q9H8M2); experiment: Displacement of biotinylated JQ1 from BRD9 bromodomain (unknown origin) incubated for 20 mins by AlphaLISA assay
T1 sequence (Q9H8M2 whole entry): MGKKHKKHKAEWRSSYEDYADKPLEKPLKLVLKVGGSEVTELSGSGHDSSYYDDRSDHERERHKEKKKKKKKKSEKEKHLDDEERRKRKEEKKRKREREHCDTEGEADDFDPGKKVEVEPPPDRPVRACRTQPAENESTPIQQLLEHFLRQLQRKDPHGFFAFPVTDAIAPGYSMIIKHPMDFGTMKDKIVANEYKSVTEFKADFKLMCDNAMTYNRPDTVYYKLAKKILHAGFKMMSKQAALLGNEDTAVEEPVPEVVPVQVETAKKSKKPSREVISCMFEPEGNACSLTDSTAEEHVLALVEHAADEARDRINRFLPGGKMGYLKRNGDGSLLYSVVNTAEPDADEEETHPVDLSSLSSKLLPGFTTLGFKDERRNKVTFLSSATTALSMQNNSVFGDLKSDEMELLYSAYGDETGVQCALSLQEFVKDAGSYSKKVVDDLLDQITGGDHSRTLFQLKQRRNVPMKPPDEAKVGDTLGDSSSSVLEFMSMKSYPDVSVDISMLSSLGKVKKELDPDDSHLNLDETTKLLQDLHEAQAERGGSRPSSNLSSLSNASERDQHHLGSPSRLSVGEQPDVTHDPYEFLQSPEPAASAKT

Peregrin = biological target: T2, Peregrin (Homo sapiens, UniProt P55201); experiment: Binding affinity to BRPF1 bromodomain (unknown origin) incubated for 60 mins by TR-FRET assay
T2 sequence (P55201 whole entry): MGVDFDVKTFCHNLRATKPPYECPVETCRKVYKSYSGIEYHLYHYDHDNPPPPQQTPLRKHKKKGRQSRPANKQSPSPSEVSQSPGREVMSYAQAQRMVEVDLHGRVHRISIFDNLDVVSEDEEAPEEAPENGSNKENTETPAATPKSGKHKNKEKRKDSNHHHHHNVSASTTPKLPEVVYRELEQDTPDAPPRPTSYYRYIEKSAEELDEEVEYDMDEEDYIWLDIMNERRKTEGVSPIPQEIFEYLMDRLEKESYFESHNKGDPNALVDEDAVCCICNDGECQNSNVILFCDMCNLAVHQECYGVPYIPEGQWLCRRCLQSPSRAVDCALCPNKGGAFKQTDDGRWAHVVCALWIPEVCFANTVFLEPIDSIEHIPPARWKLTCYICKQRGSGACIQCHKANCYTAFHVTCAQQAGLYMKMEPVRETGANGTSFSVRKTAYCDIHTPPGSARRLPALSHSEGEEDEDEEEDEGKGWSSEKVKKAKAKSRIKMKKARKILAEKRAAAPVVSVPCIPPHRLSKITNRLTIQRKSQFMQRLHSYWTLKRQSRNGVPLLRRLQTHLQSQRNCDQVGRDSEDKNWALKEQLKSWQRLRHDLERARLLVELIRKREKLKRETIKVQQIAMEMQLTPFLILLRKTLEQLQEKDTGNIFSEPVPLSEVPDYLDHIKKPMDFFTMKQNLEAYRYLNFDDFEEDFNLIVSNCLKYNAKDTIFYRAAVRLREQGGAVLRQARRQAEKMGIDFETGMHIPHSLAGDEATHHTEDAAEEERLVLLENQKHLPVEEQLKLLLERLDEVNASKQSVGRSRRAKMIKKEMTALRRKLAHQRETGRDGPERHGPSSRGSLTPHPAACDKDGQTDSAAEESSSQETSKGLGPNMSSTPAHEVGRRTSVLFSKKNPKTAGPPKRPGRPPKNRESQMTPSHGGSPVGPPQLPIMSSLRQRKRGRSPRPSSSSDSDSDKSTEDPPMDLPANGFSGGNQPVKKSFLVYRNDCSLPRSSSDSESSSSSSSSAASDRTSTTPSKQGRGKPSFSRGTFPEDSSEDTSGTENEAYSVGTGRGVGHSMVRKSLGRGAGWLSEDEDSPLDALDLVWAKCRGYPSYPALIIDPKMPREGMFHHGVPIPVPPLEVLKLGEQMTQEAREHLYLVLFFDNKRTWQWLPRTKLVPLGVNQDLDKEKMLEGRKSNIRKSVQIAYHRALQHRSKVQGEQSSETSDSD

[2] = biological target: T1, Bromodomain-containing protein 9; experiment: Binding affinity to BRD9 bromodomain (unknown origin) incubated for 60 mins by TR-FRET assay
[3] = biological target: Bromodomain-containing protein 8 (Homo sapiens, UniProt Q9H0E9); experiment: Displacement of biotinylated JQ1 from BRD8 bromodomain (unknown origin) incubated for 20 mins by AlphaLISA assay
Chain of Bromodomain-containing protein 8 (Q9H0E9 whole entry): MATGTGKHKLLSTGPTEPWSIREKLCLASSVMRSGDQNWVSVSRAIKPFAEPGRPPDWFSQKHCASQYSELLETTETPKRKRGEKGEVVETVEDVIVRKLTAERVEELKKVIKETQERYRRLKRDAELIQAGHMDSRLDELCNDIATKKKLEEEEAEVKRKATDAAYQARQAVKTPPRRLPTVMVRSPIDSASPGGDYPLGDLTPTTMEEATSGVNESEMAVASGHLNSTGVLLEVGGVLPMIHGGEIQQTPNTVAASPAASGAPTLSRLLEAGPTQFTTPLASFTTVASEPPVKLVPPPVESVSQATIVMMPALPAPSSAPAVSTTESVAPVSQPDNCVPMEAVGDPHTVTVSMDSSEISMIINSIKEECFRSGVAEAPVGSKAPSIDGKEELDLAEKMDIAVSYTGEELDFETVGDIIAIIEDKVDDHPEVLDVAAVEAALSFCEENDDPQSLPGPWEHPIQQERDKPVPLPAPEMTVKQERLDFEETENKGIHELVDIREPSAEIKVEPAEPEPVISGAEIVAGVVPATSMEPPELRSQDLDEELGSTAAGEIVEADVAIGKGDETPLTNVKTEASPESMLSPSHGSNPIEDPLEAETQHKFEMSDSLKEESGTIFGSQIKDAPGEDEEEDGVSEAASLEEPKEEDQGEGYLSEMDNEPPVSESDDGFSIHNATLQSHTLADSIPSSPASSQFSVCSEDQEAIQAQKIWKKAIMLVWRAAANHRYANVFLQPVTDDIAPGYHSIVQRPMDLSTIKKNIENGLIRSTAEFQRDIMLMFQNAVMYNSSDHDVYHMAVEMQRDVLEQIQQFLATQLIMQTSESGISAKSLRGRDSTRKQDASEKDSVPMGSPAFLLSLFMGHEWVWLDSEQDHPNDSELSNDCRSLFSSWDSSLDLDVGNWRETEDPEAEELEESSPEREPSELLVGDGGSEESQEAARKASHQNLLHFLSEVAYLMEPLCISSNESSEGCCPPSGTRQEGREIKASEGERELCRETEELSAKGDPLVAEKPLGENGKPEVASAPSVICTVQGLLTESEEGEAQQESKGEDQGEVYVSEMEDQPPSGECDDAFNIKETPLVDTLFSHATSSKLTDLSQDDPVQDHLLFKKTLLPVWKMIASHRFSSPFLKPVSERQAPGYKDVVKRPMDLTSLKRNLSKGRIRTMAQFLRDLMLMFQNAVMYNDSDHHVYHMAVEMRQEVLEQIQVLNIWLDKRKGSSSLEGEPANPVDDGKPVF

[4] = Unbound AUC in rat at 5 mg/kg,po; assay type: ADME, organism-based; settings: in vivo
[5] = Oral bioavailability in dog at 2.5 mg/kg; assay type: ADME, organism-based, Canis lupus familiaris; settings: in vivo
[6] = Cmax in human patient with progression lymphoma at 300 mg,po QD consecutively for 14 days; assay type: ADME; parameters: time 14 day, dose 300 mg, route po; settings: in vivo
How it was run: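 Phase I trial in patients with hematologic malignancies, oral dosing once daily with escalating cohorts; values are from the 300 mg dose on day 14. AUC0-24 was taken as exposure over 24 h. Apparent clearance was calculated as Dose/AUC0-24.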

[7] = Tmax in human patient with progression lymphoma at 300 mg,po QD consecutively for 14 days; assay type: ADME; settings: in vivo, time 14 day
[8] = Cmax in mouse at 10 mg/kg,sc; assay type: ADME, organism-based; parameters: dose 10 mg/kg, route sc; settings: in vivo
MV4-11 [9] = experiment: Antitumor activity against human MV4-11 cells xenografted in BALB/c mouse assessed as tumor growth inhibition at 60 mg/kg,po QD for 28 days; assay type: functional; settings: MV4-11, 672 h, time 28 day, read-out: TGI
How it was run: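 Single-agent efficacy in MV-4-11 AML mouse xenograft. Tumor volume (mm3) and percent body-weight change were tracked over the treatment days.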

[10] = Toxicity against BALB/c mouse plasma xenografted with human MV4-11 cells assessed as body weight loss at 10 mg/kg,sc BID in presence of doxorubicin at 2 mg/kg,iv BIW for 28 days; assay type: organism-based; settings: in vivo, 672 h, time 28 day
How it was run: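 MV-4-11 acute myeloid leukemia mouse xenograft; BET inhibitor given subcutaneously 10 mg/kg twice daily, doxorubicin 2 mg/kg IV twice weekly, alone or combined, for 28 days; body weight change (%) tracked over treatment against vehicle.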

MV4-11 [11] = experiment: Antitumor activity against human MV4-11 cells xenografted in BALB/c mouse assessed as slower tumor regrowth after drug therapy removal at 10 mg/kg,sc BID in presence of doxorubicin at 2 mg/kg,iv BIW for 28 days; assay type: functional, organism-based; settings: time 28.0 day

Structure (SMILES): Cc1noc2c1-c1ccccc1C(c1ccc(Cl)cc1)=N[C@H]2CC(N)=O [PELABRESIB]
- IC50 [1]: > 80 µM
- IC50 (Peregrin): > 20 µM
- IC50 [2]: > 80 µM
- IC50 [3]: > 15 µM
- fAUC [4]: 0.64 µM·h
- bioavailability [5]: 45%
- Cmax [6]: 5.9 µM
- Tmax [7]: 1.8 h
- Cmax [8]: 8.4 µM
- inhibition in vivo at 60 mg/kg (MV4-11 [9]): 74%
- Activity [10]: Non-Toxic
- Activity (MV4-11 [11]): Active
